# Test results as given in ChEMBL document CHEMBL3997768, “The synthesis and antistaphylococcal activity of dehydroabietic acid derivatives: modifications at C12 and C7” (2017).
# Calls of active or inactive are those of the source. How the calls were made is not given here.
# Assays:
# Format in all cases: functional
# Staphylococcus aureus [1] = test: Antibacterial activity against aminoglycosides/tetracycline-resistant Staphylococcus aureus NRS-1 after 18 hrs by two fold serial dilution method; details: NRS-1, 18 h
# Summary of the method: (§1)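 Strains grown overnight at 37 °C in TSB without antibiotic. Cultures were diluted 1000-fold, grown at 37 °C for 2–3 h to A600 0.6, then diluted 1:400 in fresh TSB. Equal volumes of bacteria and two-fold serial DMSO dilutions (final 0.39–50) were mixed. A600 was read after 18 h. MIC was the lowest concentration inhibiting growth. Run in triplicate, with vancomycin and tetracycline controls.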
# Staphylococcus aureus [2] = test: Antibacterial activity against linezolid-resistant Staphylococcus aureus NRS-271 containing phage type E-MRSA after 18 hrs by two fold serial dilution method; details: NRS-271, 18 h; summary of the method: as §1
# Staphylococcus aureus [3] = test: Antibacterial activity against Staphylococcus aureus Newman after 18 hrs by two fold serial dilution method
# Summary of the method: (§2)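 Strains were grown overnight at 37 °C in TSB without antibiotic, diluted 1000-fold, and grown 2–3 h to A600 0.6. They were then diluted 1:400 in fresh TSB. Compounds in DMSO were two-fold serially diluted to a final 0.39–50 and mixed with an equal volume of bacteria. A600 was read after 18 h. MIC is the lowest concentration inhibiting growth. Triplicate; vancomycin and tetracycline were positive controls.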
# Staphylococcus aureus [4] = test: Antibacterial activity against gentamicin-resistant Staphylococcus aureus NRS-108 after 18 hrs by two fold serial dilution method; details: NRS-108, 18 h; summary of the method: as §1
# Staphylococcus aureus [5] = test: Antibacterial activity against oxacillin/tetracycline-resistant Staphylococcus aureus NRS-100 after 18 hrs by two fold serial dilution method; details: NRS-100, 18 h; summary of the method: as §1
# Staphylococcus aureus [6] = test: Antibacterial activity against erythromycin-resistant Staphylococcus aureus NRS-70 after 18 hrs by two fold serial dilution method; details: NRS-70, 18 h; summary of the method: as §1
# Escherichia coli = test: Antibacterial activity against Escherichia coli AB1157 at 50 ug/ml after 18 hrs by two fold serial dilution method; summary of the method: as §2
SMILES,MIC (Staphylococcus aureus [1]) [µM],MIC (Staphylococcus aureus [2]) [µM],MIC (Staphylococcus aureus [3]) [µM],MIC (Staphylococcus aureus [4]) [µM],MIC (Staphylococcus aureus [5]) [µM],MIC (Staphylococcus aureus [6]) [µM],Activity (Escherichia coli)
CN(C)[C@@H]1C(O)=C(C(N)=O)C(=O)[C@@]2(O)C(O)=C3C(=O)c4c(O)cccc4[C@@](C)(O)[C@H]3C[C@@H]12 [TETRACYCLINE],> 56.2,< 7.04,< 2.16,< 7.04,< 7.04,< 7.04,
CC(C)c1cc2c(cc1Br)[C@@]1(C)CCC[C@@](C)(C(=O)O)[C@@H]1C/C2=N\OCCCNC(=O)c1ccc(Cl)s1,10.2 to 20.5,2.56 to 4.1,2.05 to 4.1,2.56 to 4.1,5.13,2.56 to 4.1,inactive
CC(C)c1cc2c(cc1Br)[C@@]1(C)CCC[C@@](C)(C(=O)O)[C@@H]1C/C2=N\OCCCNC(=O)c1ccc(C(F)(F)F)cc1,9.8 to 19.6,2.45 to 3.92,1.96 to 3.92,2.45 to 3.92,4.91,1.96 to 2.45,inactive
CC(C)c1cc2c(cc1Br)[C@@]1(C)CCC[C@@](C)(C(=O)O)[C@@H]1C/C2=N\OCCCNC(=O)c1cccc(C(F)(F)F)c1,> 19.6,3.92 to 4.91,1.96 to 3.92,3.92 to 4.91,4.91,4.91,inactive
CC(C)c1cc2c(cc1Br)[C@@]1(C)CCC[C@@](C)(C(=O)O)[C@@H]1C/C2=N\OCCCNC(=O)c1ccc[nH]1,5.6,2.79 to 4.48,4.48,2.79 to 4.48,2.79 to 4.48,2.79 to 4.48,inactive
CN[C@H](CC(C)C)C(=O)N[C@H]1C(=O)N[C@@H](CC(N)=O)C(=O)N[C@H]2C(=O)N[C@H]3C(=O)N[C@H](C(=O)N[C@H](C(=O)O)c4cc(O)cc(O)c4-c4cc3ccc4O)[C@H](O)c3ccc(c(Cl)c3)Oc3cc2cc(c3O[C@@H]2O[C@H](CO)[C@@H](O)[C@H](O)[C@H]2O[C@H]2C[C@](C)(N)[C@H](O)[C@H](C)O2)Oc2ccc(cc2Cl)[C@H]1O [VANCOMYCIN],1.72 to 3.45,< 1.72,< 1.73,< 1.72,0.86 to 1.72,< 1.72,
CC(C)c1cc2c(cc1Br)[C@@]1(C)CCC[C@@](C)(C(=O)O)[C@@H]1C/C2=N\OCCCNC(=O)c1ccc(Br)s1,> 19.1,2.38 to 3.82,1.91 to 3.82,2.38 to 3.82,4.78,2.38 to 3.82,inactive
CC(C)c1cc2c(cc1Br)[C@@]1(C)CCC[C@@](C)(C(=O)O)[C@@H]1C/C2=N\OCCCNC(=O)Cc1ccc(C(F)(F)F)cc1,> 19.2,4.8 to 9.59,3.84,2.39 to 3.84,4.8 to 9.59,2.39 to 3.84,inactive
CC(C)c1cc2c(cc1Br)[C@@]1(C)CCC[C@@](C)(C(=O)O)[C@@H]1C/C2=N\OCCNC(=O)c1cc2ccccc2s1,4.09 to 5.12,2.05 to 2.55,2.04 to 4.09,2.55 to 4.09,2.55 to 4.09,2.04 to 4.09,inactive
CC(C)c1cc2c(cc1Br)[C@@]1(C)CCC[C@@](C)(C(=O)O)[C@@H]1C/C2=N\OCCNC(=O)c1cccc(C(F)(F)F)c1,5.02,2.5 to 4.01,4.01,2.5 to 4.01,5.02,2.5 to 4.01,inactive
CC(C)c1cc2c(cc1Br)[C@@]1(C)CCC[C@@](C)(C(=O)O)[C@@H]1C/C2=N\OCCNC(=O)c1ccc(Br)s1,4.89 to 9.76,2.44 to 3.9,3.9,2.44 to 3.9,4.89,2.44 to 3.9,inactive
CC(C)c1cc2c(cc1Br)[C@@]1(C)CCC[C@@](C)(C(=O)O)[C@@H]1C/C2=N\OCCCNC(=O)c1cc2ccccc2s1,> 40,> 40,4,> 40,> 40,> 40,inactive
CC(C)c1cc2c(cc1Br)[C@@]1(C)CCC[C@@](C)(C(=O)O)[C@@H]1C/C2=N\OCCCNC(=O)Cc1cccc(C(F)(F)F)c1,> 19.2,2.39 to 3.84,1.92 to 3.84,2.39 to 3.84,3.84 to 4.8,1.92 to 2.39,inactive
CC(C)c1cc2c(cc1Br)[C@@]1(C)CCC[C@@](C)(C(=O)O)[C@@H]1C/C2=N\OCCNC(=O)C1CC1,,,57.8 to 77,,,,inactive
CC(C)c1cc2c(cc1Br)[C@@]1(C)CCC[C@@](C)(C(=O)O)[C@@H]1C/C2=N\OCCNC(=O)c1c(F)c(F)c(F)c(F)c1F,,,5.81 to 7.75,,,,inactive
COc1ccccc1C(=O)NCCO/N=C1\C[C@H]2[C@](C)(C(=O)O)CCC[C@]2(C)c2cc(Br)c(C(C)C)cc21,,,8.54 to 10.7,,,,inactive
CC(C)c1cc2c(cc1Br)[C@@]1(C)CCC[C@@](C)(C(=O)O)[C@@H]1C/C2=N\OCCNC(=O)c1ccsc1,,,> 89,,,,inactive
CC(C)c1cc2c(cc1Br)[C@@]1(C)CCC[C@@](C)(C(=O)O)[C@@H]1C/C2=N\OCCCNC(=O)c1cc(Br)cs1,4.78 to 9.55,2.38 to 3.82,1.91 to 3.82,2.38 to 3.82,4.78,1.91 to 2.38,inactive
CC(C)c1cc2c(cc1Br)[C@@]1(C)CCC[C@@](C)(C(=O)O)[C@@H]1C/C2=N\OCCNC(=O)c1ccc(Cl)s1,5.25 to 10.5,1.56 to 2.5,4.19,2.62 to 4.19,4.19,2.62 to 4.19,inactive
CC(C)c1cc2c(cc1Br)[C@@]1(C)CCC[C@@](C)(C(=O)O)[C@@H]1C/C2=N\OCCNC(=O)c1ccccc1,,,18 to 22.5,,,,inactive
